Measurements: BindingDB's records for doi:10.1021/jm00107a020 (Pfizer, 1991)

Biological target: Aldo-keto reductase family 1 member B1 (Homo sapiens, UniProt P15121)
Test: In vitro inhibition of human placental aldose reductase.
Method in brief: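 Human placental aldose reductase, partly purified (placentae homogenized in 0.1 M K phosphate pH 7.0 with 5 mM 2-mercaptoethanol, spun 33000g, peak fractions pooled). Assay in 50 mM K phosphate pH 7.1 with 0.4 M ammonium sulfate, 0.067 mM NADPH, 1.0 mM DL-glyceraldehyde; enzyme set to 4 milliunits; NADPH oxidation at 340 nm, 25 °C, 10 min. IC50 by log linear regression.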

| IC50 | SMILES |
| --- | --- |
| 2300 nM | CCOC(=O)C1CN(Cc2cccc3ccccc23)C(=O)C1=O (configuration not stated) |
| 2300 nM | CCOC(=O)C1CN(Cc2ccccc2Cl)C(=O)C1=O (configuration not stated) |
